According to ChEMBL document CHEMBL4371033, “Highly Potent and Selective Plasmin Inhibitors Based on the Sunflower Trypsin Inhibitor-1 Scaffold Attenuate Fibrinolysis in Plasma” (J Med Chem, 2019):
Residues, ends and D or L forms follow the SMILES beside them.

Columns and labels:
Plasminogen [1] = molecular target: T1, Plasminogen (Homo sapiens, UniProt P00747); assay: Inhibition of human plasmin using Ac-RM(O2)YR-pNA as substrate after 30 mins
Cathepsin G = molecular target: T2, Cathepsin G (Homo sapiens, UniProt P08311); assay: Inhibition of human cathepsin G using Suc-AAPF-MCA as substrate after 30 mins
T2 sequence (P08311 whole entry): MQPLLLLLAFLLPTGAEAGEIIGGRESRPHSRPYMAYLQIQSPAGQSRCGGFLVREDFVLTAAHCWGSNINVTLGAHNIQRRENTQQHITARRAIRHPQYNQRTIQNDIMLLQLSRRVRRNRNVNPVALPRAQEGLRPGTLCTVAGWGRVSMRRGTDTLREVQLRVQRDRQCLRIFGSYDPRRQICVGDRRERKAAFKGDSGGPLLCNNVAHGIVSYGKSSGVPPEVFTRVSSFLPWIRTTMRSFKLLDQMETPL

Coagulation factor IX = Coagulation factor IX (Homo sapiens, UniProt P00740); assay: Inhibition of activated beta-factor 9 (unknown origin) using Boc-QGR-MCA as substrate after 30 mins relative to untreated control
Prothrombin = Prothrombin (Homo sapiens, UniProt P00734); assay: Inhibition of human thrombin using Ac-ATPR-pNA as substrate after 30 mins relative to untreated control
[2] = molecular target: Tissue-type plasminogen activator (Homo sapiens, UniProt P00750); assay: Inhibition of tPA (unknown origin) using Z-Pyr-Gly-Arg-MCA as substrate after 30 mins relative to untreated control
[3] = molecular target: Urokinase-type plasminogen activator (Homo sapiens, UniProt P00749); assay: Inhibition of uPA (unknown origin) using Z-Pyr-Gly-Arg-MCA as substrate after 30 mins relative to untreated control
Coagulation factor XI = Coagulation factor XI (Homo sapiens, UniProt P03951); assay: Inhibition of activated beta-factor 11 (unknown origin) using Bz-FVRpNA as substrate after 30 mins relative to untreated control
Plasma kallikrein = Plasma kallikrein (Homo sapiens, UniProt P03952); assay: Inhibition of plasma KLK (unknown origin) using Ac-NLTR-pNA as substrate after 30 mins relative to untreated control
[4] = molecular target: T3, Suppressor of tumorigenicity 14 protein (Homo sapiens, UniProt Q9Y5Y6); assay: Inhibition of matriptase (unknown origin) using Boc-QAR-MCA as substrate after 30 mins relative to untreated control
T3 sequence (Q9Y5Y6 whole entry): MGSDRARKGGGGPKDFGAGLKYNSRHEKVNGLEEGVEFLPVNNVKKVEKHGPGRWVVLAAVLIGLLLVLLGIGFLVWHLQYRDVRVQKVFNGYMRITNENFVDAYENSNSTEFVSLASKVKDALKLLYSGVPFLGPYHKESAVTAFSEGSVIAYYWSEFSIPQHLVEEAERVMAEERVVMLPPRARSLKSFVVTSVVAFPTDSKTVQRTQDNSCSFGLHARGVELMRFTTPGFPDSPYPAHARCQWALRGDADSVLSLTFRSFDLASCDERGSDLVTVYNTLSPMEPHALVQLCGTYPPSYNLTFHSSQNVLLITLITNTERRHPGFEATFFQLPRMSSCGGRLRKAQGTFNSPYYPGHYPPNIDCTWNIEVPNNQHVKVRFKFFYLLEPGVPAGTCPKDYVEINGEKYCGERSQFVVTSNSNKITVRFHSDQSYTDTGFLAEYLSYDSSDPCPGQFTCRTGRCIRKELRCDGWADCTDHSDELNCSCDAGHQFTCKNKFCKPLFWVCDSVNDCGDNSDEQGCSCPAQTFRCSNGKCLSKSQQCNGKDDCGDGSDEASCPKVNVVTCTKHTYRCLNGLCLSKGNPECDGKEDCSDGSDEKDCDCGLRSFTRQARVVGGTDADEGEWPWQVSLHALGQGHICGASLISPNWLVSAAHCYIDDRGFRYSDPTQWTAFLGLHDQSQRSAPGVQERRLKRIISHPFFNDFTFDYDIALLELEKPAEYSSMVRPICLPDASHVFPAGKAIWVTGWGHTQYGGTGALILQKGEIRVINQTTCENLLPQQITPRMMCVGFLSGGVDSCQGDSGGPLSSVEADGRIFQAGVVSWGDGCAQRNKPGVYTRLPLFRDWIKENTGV

Plasminogen [5] = molecular target: T1, Plasminogen; assay: Inhibition of human plasmin assessed as dissociation rate constant using Ac-RM(O2)YR-pNA as substrate after 30 mins
Method in brief: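 koff from the Baici and Gyger-Marazzi method: the lag phase before steady-state hydrolysis was compared between protease/inhibitor preincubated and substrate plus inhibitor added together. Human plasmin in 100 mM Tris pH 8.0, 100 mM NaCl, 0.005% Triton X-100, pNA substrate read at 405 nm.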

Plasminogen [6] = molecular target: T1, Plasminogen; assay: Inhibition of human plasmin assessed as association rate constant using Ac-RM(O2)YR-pNA as substrate after 30 mins
Plasminogen [7] = molecular target: T1, Plasminogen; assay: Inhibition of plasmin in human plasma assessed as reduction in tPA and thrombin-induced fibrinolysis at 400 nM by fibrin light scattering analysis relative to control; assay type: cell-free
Method in brief: (§1)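 Pooled citrated human plasma with inhibitor in Tris-HCl pH 7.4, 150 mM NaCl, 30 mM CaCl2, plasma 1:5 final. Clotting and lysis started with tPA (1.5 nM) and thrombin (2.5 nM). Fibrin formation and lysis followed by light scattering at 405 nm over 1 h. Mean of three independent experiments, each with 12 technical replicates.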

Plasminogen [8] = molecular target: T1, Plasminogen; assay: Inhibition of plasmin in human plasma assessed as reduction in tPA and thrombin-induced fibrinolysis at 200 nM by fibrin light scattering analysis relative to control; assay type: cell-free; method in brief: as §1
Homo sapiens [9] = species: Homo sapiens; assay: Selectivity index, ratio of IC50 for inhibition of activated beta-factor 9 (unknown origin) to IC50 for Inhibition of human plasmin
Homo sapiens [10] = species: Homo sapiens; assay: Selectivity index, ratio of IC50 for inhibition of activated beta-factor 12 (unknown origin) to IC50 for Inhibition of human plasmin
Homo sapiens [11] = species: Homo sapiens; assay: Selectivity index, ratio of IC50 for inhibition of tPA (unknown origin) to IC50 for Inhibition of human plasmin
Homo sapiens [12] = species: Homo sapiens; assay: Selectivity index, ratio of IC50 for inhibition of uPA (unknown origin) to IC50 for Inhibition of human plasmin

T1 sequence (P00747 97-580 limits assumed): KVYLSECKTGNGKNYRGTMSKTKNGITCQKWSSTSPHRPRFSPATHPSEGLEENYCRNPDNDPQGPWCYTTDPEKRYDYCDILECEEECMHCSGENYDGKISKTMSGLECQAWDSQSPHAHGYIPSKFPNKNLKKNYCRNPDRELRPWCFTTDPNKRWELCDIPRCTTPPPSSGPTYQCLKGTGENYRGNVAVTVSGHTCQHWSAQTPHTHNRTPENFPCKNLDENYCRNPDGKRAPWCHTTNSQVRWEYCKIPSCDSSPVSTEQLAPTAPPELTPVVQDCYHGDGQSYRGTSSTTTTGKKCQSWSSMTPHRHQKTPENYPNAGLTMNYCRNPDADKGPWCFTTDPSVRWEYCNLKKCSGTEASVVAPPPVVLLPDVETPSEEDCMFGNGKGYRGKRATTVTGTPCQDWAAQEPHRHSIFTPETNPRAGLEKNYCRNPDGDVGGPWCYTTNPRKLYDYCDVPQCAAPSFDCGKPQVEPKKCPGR
T1 sequence (P00747 581-810 limits assumed): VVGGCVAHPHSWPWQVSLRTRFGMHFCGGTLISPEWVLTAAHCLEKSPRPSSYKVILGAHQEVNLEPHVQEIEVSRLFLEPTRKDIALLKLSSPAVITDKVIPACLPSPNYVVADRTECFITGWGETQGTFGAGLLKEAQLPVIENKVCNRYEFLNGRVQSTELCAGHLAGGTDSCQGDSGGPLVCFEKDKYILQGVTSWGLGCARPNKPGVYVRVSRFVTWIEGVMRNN
Sequence of Tissue-type plasminogen activator (P00750 whole entry): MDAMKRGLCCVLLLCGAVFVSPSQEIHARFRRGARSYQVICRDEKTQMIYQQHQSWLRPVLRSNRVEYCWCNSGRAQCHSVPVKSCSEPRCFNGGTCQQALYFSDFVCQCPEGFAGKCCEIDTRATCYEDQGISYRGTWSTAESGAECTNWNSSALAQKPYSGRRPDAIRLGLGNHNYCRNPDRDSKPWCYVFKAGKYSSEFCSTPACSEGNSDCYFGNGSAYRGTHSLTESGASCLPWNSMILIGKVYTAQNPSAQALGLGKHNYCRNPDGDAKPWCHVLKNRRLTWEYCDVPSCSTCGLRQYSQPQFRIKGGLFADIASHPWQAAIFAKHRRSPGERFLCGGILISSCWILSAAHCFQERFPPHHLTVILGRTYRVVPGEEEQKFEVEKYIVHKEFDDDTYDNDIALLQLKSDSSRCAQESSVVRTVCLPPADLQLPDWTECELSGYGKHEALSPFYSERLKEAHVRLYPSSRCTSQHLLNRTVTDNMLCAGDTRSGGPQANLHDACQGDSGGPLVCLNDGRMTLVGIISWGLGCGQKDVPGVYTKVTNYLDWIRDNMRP
Sequence of Coagulation factor IX (P00740 47-191 limits assumed): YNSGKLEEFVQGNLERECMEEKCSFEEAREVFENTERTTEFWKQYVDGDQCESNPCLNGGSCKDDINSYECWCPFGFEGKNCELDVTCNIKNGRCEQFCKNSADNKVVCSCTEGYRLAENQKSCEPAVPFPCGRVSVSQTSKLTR
Sequence of Coagulation factor IX (P00740 227-461 limits assumed): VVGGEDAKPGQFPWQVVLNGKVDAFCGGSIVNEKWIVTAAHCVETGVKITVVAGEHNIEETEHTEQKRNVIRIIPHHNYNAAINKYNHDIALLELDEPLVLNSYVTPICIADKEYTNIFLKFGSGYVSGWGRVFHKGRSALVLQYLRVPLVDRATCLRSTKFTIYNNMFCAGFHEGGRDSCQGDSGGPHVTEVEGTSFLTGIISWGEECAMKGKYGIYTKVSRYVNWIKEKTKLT
Sequence of Plasma kallikrein (P03952 20-390 limits assumed): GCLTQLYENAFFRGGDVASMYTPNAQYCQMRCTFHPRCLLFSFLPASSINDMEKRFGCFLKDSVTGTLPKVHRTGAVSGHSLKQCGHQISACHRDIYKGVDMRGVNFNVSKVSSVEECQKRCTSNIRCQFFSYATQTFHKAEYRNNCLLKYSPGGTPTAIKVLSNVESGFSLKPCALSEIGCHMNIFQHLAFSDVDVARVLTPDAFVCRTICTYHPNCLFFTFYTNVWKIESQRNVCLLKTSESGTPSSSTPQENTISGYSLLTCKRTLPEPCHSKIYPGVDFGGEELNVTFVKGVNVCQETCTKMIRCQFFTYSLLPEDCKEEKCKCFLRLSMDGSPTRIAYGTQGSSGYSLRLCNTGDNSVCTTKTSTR
Sequence of Plasma kallikrein (P03952 391-638 limits assumed): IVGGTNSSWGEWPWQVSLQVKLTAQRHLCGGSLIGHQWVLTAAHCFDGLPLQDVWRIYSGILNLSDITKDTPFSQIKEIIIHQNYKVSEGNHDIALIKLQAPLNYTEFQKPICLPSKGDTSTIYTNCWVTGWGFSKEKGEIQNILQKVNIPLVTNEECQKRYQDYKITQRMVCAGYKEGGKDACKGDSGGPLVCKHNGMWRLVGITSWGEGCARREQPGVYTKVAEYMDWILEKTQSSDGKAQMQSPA
Sequence of Coagulation factor XI (P03951 19-387 limits assumed): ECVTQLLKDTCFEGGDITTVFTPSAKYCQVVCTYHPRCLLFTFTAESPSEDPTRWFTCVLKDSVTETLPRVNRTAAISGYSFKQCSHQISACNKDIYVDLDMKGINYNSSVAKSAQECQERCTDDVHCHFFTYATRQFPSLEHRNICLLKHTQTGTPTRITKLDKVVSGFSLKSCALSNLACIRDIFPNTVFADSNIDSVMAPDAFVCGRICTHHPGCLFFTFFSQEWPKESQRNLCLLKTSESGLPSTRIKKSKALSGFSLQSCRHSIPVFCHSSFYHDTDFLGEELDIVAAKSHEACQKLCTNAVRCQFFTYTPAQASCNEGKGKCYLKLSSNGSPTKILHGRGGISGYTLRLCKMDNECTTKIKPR
Sequence of Coagulation factor XI (P03951 388-625 limits assumed): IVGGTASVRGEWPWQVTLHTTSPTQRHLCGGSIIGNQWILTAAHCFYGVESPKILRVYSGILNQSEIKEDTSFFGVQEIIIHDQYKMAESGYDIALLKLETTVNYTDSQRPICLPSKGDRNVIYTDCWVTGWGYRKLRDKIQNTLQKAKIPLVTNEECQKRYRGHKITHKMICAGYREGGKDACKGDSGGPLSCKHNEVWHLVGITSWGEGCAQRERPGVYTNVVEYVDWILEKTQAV

CC[C@H](C)[C@@H]1NC(=O)[C@@H]2CCCN2C(=O)[C@@H]2CCCN2C(=O)[C@H](CCCCN)NC(=O)[C@H](CO)NC(=O)[C@H](CCCCN)NC(=O)[C@H](Cc2ccc(O)cc2)NC(=O)[C@@H]2CSSC[C@H](NC1=O)C(=O)N[C@@H](Cc1ccccc1)C(=O)N1CCC[C@H]1C(=O)N[C@@H](CC(=O)O)C(=O)NCC(=O)N[C@@H](CCCNC(=N)N)C(=O)N2 (HELM PEPTIDE1{C.F.P.D.G.R.C.Y.K.S.K.P.P.I}$PEPTIDE1,PEPTIDE1,1:R3-7:R3|PEPTIDE1,PEPTIDE1,1:R1-14:R2$$$V2.0)
Ki (Plasminogen [1]): 51 pM
Ki (Cathepsin G): 29 µM
Ki (Coagulation factor IX): > 50 µM
Ki (Prothrombin): > 50 µM
Ki [2]: > 50 µM
Ki [3]: > 50 µM
Ki (Coagulation factor XI): > 50 µM
Ki (Plasma kallikrein): > 50 µM
Ki [4]: > 50 µM
K (Plasminogen [5]): 9.9 ×10⁻⁴ /s
K (Plasminogen [6]): 1.9 ×10⁷ /M/s
inhibition (Plasminogen [7]): 100%
inhibition (Plasminogen [8]): 90%
Ratio IC50 (Homo sapiens [9]): > 1e+06
Ratio IC50 (Homo sapiens [10]): > 1e+06
Ratio IC50 (Homo sapiens [11]): > 1e+06
Ratio IC50 (Homo sapiens [12]): > 1e+06
